A short description of data set [1]: Cytotoxicity against human DU145 cells by rapid colorimetric assay. Format: functional, cell-based, DU-145. The method in brief:
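Antiproliferative test on DU-145 cells using the Mosmann method. Seven concentrations were tested in culture medium.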

The target in data set [2] is T1, 3-oxo-5-alpha-steroid 4-dehydrogenase 1 (Homo sapiens) (UniProt P18405).
T1 sequence (whole entry): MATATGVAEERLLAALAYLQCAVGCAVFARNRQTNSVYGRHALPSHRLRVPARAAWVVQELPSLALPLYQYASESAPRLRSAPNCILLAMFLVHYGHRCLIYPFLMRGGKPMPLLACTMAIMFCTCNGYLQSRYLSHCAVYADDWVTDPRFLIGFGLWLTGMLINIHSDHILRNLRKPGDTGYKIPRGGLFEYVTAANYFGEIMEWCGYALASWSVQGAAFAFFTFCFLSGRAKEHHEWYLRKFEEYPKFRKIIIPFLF
Kind of data set: Inhibition of human 5alpha-1 reductase expressed in HEK293 cells assessed as suppression of conversion of [3]androstenedione at 10 uM incubated for 30 mins by radioactivity-based HPLC analysis. It is filed as cell-based. The method in brief: (§1)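 Stably transfected HEK293 lines expressing 5AR-1 (HEK-I) or 5AR-2 (HEK-II) were sonicated in saccharose/Tris/EDTA buffer. The suspension was incubated at 37 °C for 30 min with 500 nM androstenedione solution plus [3H]androstenedione and an NADP/glucose/G6PDH regenerating system. Test compounds were added in 2% DMSO. The reaction was stopped with ether; steroids were extracted and analysed by radio-HPLC.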

Data set [3] deals with T2, 3-oxo-5-alpha-steroid 4-dehydrogenase 2 (Homo sapiens) (UniProt P31213).
T2 sequence (whole entry): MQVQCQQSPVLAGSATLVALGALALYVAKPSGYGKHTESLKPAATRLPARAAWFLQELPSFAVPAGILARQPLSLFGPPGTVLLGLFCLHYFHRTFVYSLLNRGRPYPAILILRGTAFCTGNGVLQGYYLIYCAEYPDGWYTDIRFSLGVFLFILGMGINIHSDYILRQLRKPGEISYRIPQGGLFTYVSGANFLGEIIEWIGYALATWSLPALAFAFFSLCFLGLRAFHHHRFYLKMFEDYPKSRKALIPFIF
Put plainly: Inhibition of human 5alpha-2 reductase expressed in HEK293 cells assessed as suppression of conversion of [3]androstenedione at 10 uM incubated for 30 mins by radioactivity-based HPLC analysis. It is filed as cell-based. The method in brief:
as §1

For data set [4], the target named is T2, 3-oxo-5-alpha-steroid 4-dehydrogenase 2 (Homo sapiens). Kind of data set: Inhibition of human 5alpha-2 reductase expressed in HEK293 cells assessed as suppression of conversion of [3]androstenedione at 2 uM incubated for 30 mins by radioactivity-based HPLC analysis. It is filed as cell-based. In outline: as §1
Data set [5] has as its target T3, 3-oxo-5-alpha-steroid 4-dehydrogenase 2 (Homo sapiens, UniProt P31213).
T3 sequence (P31213 whole entry): T2 sequence (whole entry)
Kind of data set: Inhibition of human 5alpha-2 reductase expressed in HEK293 cells assessed as suppression of conversion of [3]androstenedione incubated for 30 mins by radioactivity-based HPLC analysis. Format: cell-based. In outline: as §1

In data set [6] the test system is Rattus norvegicus. Kind of data set: Increase in body weight gain in male wistar rat at 5ml/kg, po qd measured on 15th day after 24 hrs of last dose (Rvb=9.412+/-1.632g%). Format: ADME, organism-based. The conditions noted are these: in vivo.
The subject of data set [7] is Rattus norvegicus. Kind of data set: Effect on organ weight in male wistar rat assessed as liver tissue weight per 100g at 5ml/kg, po qd measured on 15th day after 24 hrs of last dose (Rvb=2.994+/- 0.254 g/100g). It is filed as ADME, organism-based. The conditions noted are these: in vivo.
Data set [8] has as its system Rattus norvegicus. Put plainly: Effect on organ weight in male wistar rat assessed as ventral prostate tissue weight per 100g at 5ml/kg, po qd measured on 15th day after 24 hrs of last dose (Rvb=59.494+/- 4.733 mg/100g). Format: functional, Prostate gland.
Data set [9] relates to Rattus norvegicus. Put plainly: Effect on organ weight in male wistar rat assessed as dorsal prostate tissue weight per 100g at 5ml/kg, po qd measured on 15th day after 24 hrs of last dose (Rvb=50.325+/-7.519 mg/100g). It is filed as functional, Prostate gland.
In data set [10] the test system is Rattus norvegicus. Kind of data set: Effect on organ weight in male wistar rat assessed as seminal vesicles tissue weight per 100g at 5ml/kg, po qd measured on 15th day after 24 hrs of last dose (Rvb=175.439+/-12.833 mg/100g). The following applies: in vivo. Format: ADME, organism-based.
The test system of data set [11] is Rattus norvegicus. Kind of data set: Effect on organ weight in male wistar rat assessed testis tissue weight per 100g at 5ml/kg, po qd measured on 15th day after 24 hrs of last dose (Rvb=1054.099+/- 55.648 mg/100g). It is filed as ADME, organism-based. The following applies: in vivo.
In data set [12] the test system is Rattus norvegicus. Put plainly: Effect on organ weight in male wistar rat assessed as adrenal tissue weight per 100g at 5ml/kg, po qd measured on 15th day after 24 hrs of last dose (Rvb=14.762 +/-0.600 mg/100g). Format: ADME, organism-based. The following applies: in vivo.
The test system of data set [13] is Rattus norvegicus. Put plainly: Effect on organ weight in male wistar rat assessed as vas deferens tissue weight per 100g at 5ml/kg, po qd measured on 15th day after 24 hrs of last dose (Rvb=67.613+/-3.248 mg/100g). It is filed as functional.
The test system of data set [14] is Rattus norvegicus. Put plainly: Effect on organ weight in male wistar rat assessed as epididymis tissue weight per 100g at 5ml/kg, po qd measured on 15th day after 24 hrs of last dose (Rvb=187.356+/- 5.961 mg/100g). It is filed as functional.
The test system of data set [15] is Rattus norvegicus. Put plainly: Decrease in ventral prostate organ weight in male wistar rat at 5ml/kg, po qd measured on 15th day after 24 hrs of last dose. Format: functional, Prostate gland. More on the design: scale not given: the % may be the effect or the level left.
In data set [16] the test system is Rattus norvegicus. Put plainly: Decrease in dorsal prostate organ weight in male wistar rat at 5ml/kg, po qd measured on 15th day after 24 hrs of last dose. Format: functional, Prostate gland. Further details: scale not given: the % may be the effect or the level left; call rule not given here.
Data set [17] has as its system Rattus norvegicus. Put plainly: Decrease in vas deferens organ weight in male wistar rat at 5ml/kg, po qd measured on 15th day after 24 hrs of last dose. Format: functional. Further details: scale not given: the % may be the effect or the level left.
For data set [18], the system named is Rattus norvegicus. Kind of data set: Decrease in epididymis organ weight in male wistar rat at 5ml/kg, po qd measured on 15th day after 24 hrs of last dose. Format: functional. More on the design: scale not given: the % may be the effect or the level left.
The subject of data set [19] is Rattus norvegicus. Put plainly: Toxicity in male wistar rat assessed induction of mortality at 5ml/kg, po qd measured on 15th day after 24 hrs of last dose. Format: organism-based. The conditions noted are these: in vivo. The method in brief:
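Mature male Wistar rats, groups of 5, standard diet. Compounds suspended in 0.50% CMC sodium given orally at 5 ml/kg once daily for 14 days; controls received vehicle only. Animals weighed and killed under ether on day 15, 24 h after last dose.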

The mark [20] stands for this setting: Homo sapiens, DU-145, read-out: IC50.

Molecules are shown by their SMILES.

In general, IC50 refers to the concentration at which inhibition is half-maximal. Usually inhibition stands for the percentage by which the read-out fell short of the control.

Regarding `CCN1C(=O)CC[C@H]2[C@@H]3CC=C4C=C(c5nnn[nH]5)CC[C@]4(C)[C@H]3CC[C@@]21C`, the IC50 entry in data set [1] (du-145) is on record as “ND(Unstable)”.

As to `CC(=O)n1nnnc1C1=CC2=CC[C@@H]3[C@H](CC[C@]4(C)NC(=O)CC[C@@H]34)[C@@]2(C)CC1`, in data set [1] (du-145), the IC50 result is listed as “ND(Unstable)”.

As for `C[C@]12CCC(c3nnn[nH]3)=CC1=CC[C@@H]1[C@@H]2CC[C@@]2(C)[C@H]1CCC(=O)N2Cc1ccccc1`, the IC50 entry in data set [1] (du-145) is “ND(Unstable)”.

`CN1C(=O)CC[C@H]2[C@@H]3CC=C4C=C(c5nnn[nH]5)CC[C@]4(C)[C@H]3CC[C@@]21C`: the inhibition worked out at 6.4% in data set [2], 91.2% in [3] and 84.3% in data set [4]. Moreover, the IC50 in [5] was found to be 274 nM; in [1] (setting [20]) it was 389000 nM. The Activity in [6] came to 15.456 g%; in data set [7], 3.328 g; in data set [8] it was 41.684 mg; in [9], 44.593 mg; in data set [10] it was 199.778 mg; in [11], 1233.129 mg. Besides, the Activity in data set [12] was determined as 16.362 mg; in [13], 59.796 mg; in [14] it was 170.447 mg; in [15], 29.94%; in data set [16], 11.39%; in data set [17] it was 11.56%. For the same compound, the Activity is 9.03% in [18] and “Non-toxic” in data set [19].

`C[C@]12C=CC(=O)N[C@@H]1CC[C@@H]1[C@@H]2CC[C@]2(C)[C@@H](C(=O)Nc3cc(C(F)(F)F)ccc3C(F)(F)F)CC[C@@H]12` [DUTASTERIDE]: the Activity was 11.914 g% in [6]; 3.209 g in [7]; 35.858 mg in [8]; 29.211 mg in data set [9]; 118.275 mg in data set [10]; 1067.385 mg in data set [11]. For the same compound, the results for the Activity in [12], in data set [13] and in [14] were 14.208 mg, 52.802 mg and 155.415 mg, respectively.

With `C[C@]12CC[C@H]3[C@@H](CCC4=CC(=O)CC[C@@]43C)[C@@H]1CC[C@@H]2O` [TESTOSTERONE], the Activity in data set [6] is 3.767 g%; in data set [7], 3.292 g; in [8], 70.923 mg; in [9], 45.124 mg; in data set [10], 167.305 mg; in [11] it was 1108.457 mg. Moreover, the Activity is listed as 13.969 mg in [12], 55.097 mg in data set [13] and 171.193 mg in [14].

Take `CC(C)(C)NC(=O)[C@H]1CC[C@H]2[C@@H]3CC[C@H]4NC(=O)C=C[C@]4(C)[C@H]3CC[C@]12C` [FINASTERIDE]: the values for the IC50 in data set [5] and in data set [1] (setting [20]) were 40 nM and 548000 nM, respectively. Moreover, the Activity in data set [6] was 8.032 g%; in data set [7] it was 3.5097 g; in data set [8], 32.866 mg; in data set [9], 27.519 mg; in data set [10], 105.51 mg; in data set [11], 1058.022 mg. Also, the Activity in data set [12] was found to be 16.575 mg; in [13], 57.843 mg; in [14], 160.371 mg; in data set [15] it was 44.76%; in data set [16] it was 45.32%; in data set [17] it was 14.45%. In data set [18], this compound registered an Activity of 14.4%.

With `C[C@]12CCC(c3nnn[nH]3)=CC1=CC[C@@H]1[C@@H]2CC[C@@]2(C)[C@H]1CCC(=O)N2CCc1nnn[nH]1`, the IC50 entry in data set [1] (du-145) is “ND(Unstable)”.

In the case of `C=CCN1C(=O)CC[C@H]2[C@@H]3CC=C4C=C(c5nnn[nH]5)CC[C@]4(C)[C@H]3CC[C@@]21C`, the inhibition in [2] came out at 31.7%; in [3] it was 100%; in [4] it was 94.7%. Also, the IC50 amounted to 157 nM in [5] and 496000 nM in data set [1] (setting [20]). Also, the Activity was 19.229 g% in [6]; 3.548 g in [7]; 39.499 mg in [8]; 41.802 mg in data set [9]; 141.816 mg in data set [10]; 1318.403 mg in data set [11]. Moreover, the Activity in [12] is 24.261 mg; in [13], 42.548 mg; in data set [14], 169.924 mg; in data set [15], 33.61%; in data set [16], 16.94%; in data set [17], 37.07%. Moreover, the Activity in data set [18] was 9.3%; in data set [19] it was “Non-toxic”.

As for `C[C@]12CCC(c3nnn[nH]3)=CC1=CC[C@@H]1[C@@H]2CC[C@]2(C)NC(=O)CC[C@@H]12`, the inhibition in [2] was 9.6%; in [3] it was 100%; in data set [4], 90.6%. In addition, the concentration for half-maximal inhibition (IC50) in [5] is 220 nM; in data set [1] (du-145), “Not Active”. Moreover, the Activity in data set [6] is reported as 15.498 g%; in data set [7], 3.215 g; in [8] it was 44.744 mg; in data set [9], 31.548 mg; in data set [10] it was 183.148 mg; in data set [11] it was 1152.287 mg. In addition, the Activity in data set [12] worked out at 16.421 mg; in data set [13], 42.532 mg; in data set [14], 166.584 mg; in data set [15] it was 24.79%; in data set [16], 37.31%; in data set [17], 37.09%. Also, the Activity in data set [18] is 11.09%; in [19], “Non-toxic”.
